L major viab: Leishmania major promastigote growth inhibition, primary screen; Leishmania major promastigotes, resazurin fluorescence viability; inhibition, % at 10 µM; 200,000 tested, 9% active; AID 1063, 2008; in the data active = inhibition above about 50%;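 also: promastigotes grown with compound for 44 hours at 28 °C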
ROMK mod: ROMK potassium channel modulators, primary screen, cell-based, thallium flux, MLSMR library; ATP-sensitive inward rectifier potassium channel 1 (Homo sapiens), P48048; Tet-inducible ROMK, thallium flux fluorescence; actives lie on both sides; B-score at 10 µM; 130,000 tested, 2% active; AID 1918, 2009;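 active = signal ratio slope over the read window, or its plate-corrected B-score, at least 3 SD from the plate mean, either direction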;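 also: B-score of the F/F0 ratio slope over 7 to 12 s after thallium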
Cl transport mod: KCC2 cotransporter modulators, thallium flux, primary screen, cell-based, HEK293 KCC2, FluoZin-2 fluorescence, MLSMR | B-score of Tl+ flux slope (higher = more flux/activation; lower = inhibition) at 10 µM | KCC2 cells, thallium flux FluoZin-2 fluorescence | 190,000 tested, 2.2% active | AID 1456, 2008 | Solute carrier family 12 member 5 (Homo sapiens), Q9H2X9;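 active = thallium flux slope and its plate-corrected score both differing from the plate sample mean at a set confidence after two filtering rounds, in either direction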;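 also: slope of fluorescence scaled to starting intensity during 10 to 20 s after thallium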
Target sequence (Q9H2X9 whole entry, looked up): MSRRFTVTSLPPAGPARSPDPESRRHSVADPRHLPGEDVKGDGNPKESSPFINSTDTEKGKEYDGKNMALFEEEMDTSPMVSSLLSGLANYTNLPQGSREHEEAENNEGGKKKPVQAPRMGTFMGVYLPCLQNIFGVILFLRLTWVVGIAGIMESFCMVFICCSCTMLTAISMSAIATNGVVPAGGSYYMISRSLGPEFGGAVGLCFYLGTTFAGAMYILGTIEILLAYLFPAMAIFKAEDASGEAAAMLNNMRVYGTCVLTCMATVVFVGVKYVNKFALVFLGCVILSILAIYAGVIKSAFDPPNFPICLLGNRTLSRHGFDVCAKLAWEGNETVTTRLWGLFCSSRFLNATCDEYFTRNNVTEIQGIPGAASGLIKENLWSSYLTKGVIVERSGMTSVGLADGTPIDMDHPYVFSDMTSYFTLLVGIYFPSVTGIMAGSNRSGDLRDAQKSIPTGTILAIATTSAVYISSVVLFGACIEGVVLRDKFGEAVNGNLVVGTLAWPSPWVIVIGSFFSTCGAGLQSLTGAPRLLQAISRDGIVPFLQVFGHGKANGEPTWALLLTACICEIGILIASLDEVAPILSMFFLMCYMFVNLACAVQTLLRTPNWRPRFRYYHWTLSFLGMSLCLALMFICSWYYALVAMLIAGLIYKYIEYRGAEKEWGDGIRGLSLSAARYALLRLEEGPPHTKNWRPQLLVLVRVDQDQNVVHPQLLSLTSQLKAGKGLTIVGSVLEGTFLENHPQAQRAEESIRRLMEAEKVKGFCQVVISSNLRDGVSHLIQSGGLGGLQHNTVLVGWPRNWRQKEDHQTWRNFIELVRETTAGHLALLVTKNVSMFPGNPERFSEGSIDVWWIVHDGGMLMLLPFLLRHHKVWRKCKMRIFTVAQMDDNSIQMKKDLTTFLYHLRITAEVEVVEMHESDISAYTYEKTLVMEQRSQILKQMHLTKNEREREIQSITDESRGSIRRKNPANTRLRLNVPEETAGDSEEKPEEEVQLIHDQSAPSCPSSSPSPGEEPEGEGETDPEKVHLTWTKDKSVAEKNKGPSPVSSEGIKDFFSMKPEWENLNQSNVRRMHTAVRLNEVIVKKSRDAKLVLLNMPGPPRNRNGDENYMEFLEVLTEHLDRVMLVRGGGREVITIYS
WT yeast gro inh: growth inhibition of WT strain, primary screen, mitochondrial fusion inhibitor project, WT and mutant strains, chemical genetic; mitochondrial fusion phenotypic screen; inhibition, % at 10 µM; 190,000 tested, 2.1% active; in the data active = inhibition above about 58%; tested in S. cerevisiae
Diaph act CS: compounds boosting diaphorase resazurin reduction – biochemical, uHTS, resorufin fluorescence, counter-screen for diaphorase-coupled primary assays, primary screen | activation factor at 20 µM | 190,000 tested, 0.005% active | AID 1229, 2008 | Diaphorase/resazurin coupled assay, 16 min; hits give high values; 1 = vehicle wells, 0 = NADH-free wells;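 active = diaphorase activity raised at least twofold by the compound at 20 µM; inactive = activation factor below 2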
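test system = bacterial diaphorase enzyme (C. kluyveri) | quantity = enzyme 0.07 U/mL final | reagent = NADH substrate 0.114 mM plus resazurin dye 0.1 mM, final | incubation = 16 min enzyme reaction, ambient temperature | buffer or medium = HEPES pH 7.4 buffer with MgCl2 and Tween 20 | signal = fluorescence of resorufin, 544 nm excitation, 590 nm emission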
Diaph inh CS: diaphorase inhibitors and chemical oxidizers, primary screen, counter-screen for diaphorase-coupled primary assays, biochemical, uHTS, resorufin fluorescence. 190,000 tested, 0.69% active. AID 1217, 2008. diaphorase resazurin-to-resorufin fluorescence, NADH, 16 min; bacterial (C. kluyveri) enzyme, not human. inhibition, % at 20 µM;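 active = primary screen inhibition at 20 µM above a set limit, cut at about 50% in these data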
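Assay system: diaphorase enzyme from Clostridium kluyveri; Input: enzyme working solution with 0.14 U/mL diaphorase; Timing: 16 min at room temperature; Technique: resorufin fluorescence, excitation 544 nm, emission 590 nm; Benchmarks: positive control minus NADH, DMSO neutral control.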
Large screens that a line does not name were inactive. Most compounds without a hit are left out; they make up all but 12% or so of the library.

CN(C)CCCN(C(=O)c1cccs1)c1nc(-c2ccccc2)cs1	L major viab 100
O=[N+]([O-])c1ccc(/C=N/N/C(=N/c2ccccn2)c2ccccn2)cc1	none (no result: ROMK mod)
Cn1c(Cc2cccc3ccccc23)nnc1SCc1ccc([N+](=O)[O-])cc1	none (no result: ROMK mod)
CC(C)n1cc(NC(=O)c2cc(-c3ccccc3)on2)cn1	ROMK mod 5.83, Cl transport mod 33.1
CC(=O)Oc1ccc(-c2ccc(C(=O)Nc3cccc(S(=O)(=O)N4CCOCC4)c3)cc2)cc1	none
Cc1ccccc1N(CC(=O)Nc1ccccc1C(=O)NCc1ccco1)S(=O)(=O)c1ccccc1	none
O=C(c1ccc(Br)o1)N1CCN(Cc2ccc3c(c2)OCO3)CC1	none (no result: Cl transport mod)
CCC1=Nc2cc(C(=O)NCc3ccco3)ccc2Sc2ccccc21	L major viab 70
Cc1cccc(COCC(Cc2ccccc2)N2CCN(C(=O)c3ccc(C(F)(F)F)cc3)CCC2=O)c1 (configuration not stated)	none
O=C(Cc1ccc(Cl)cc1)N/N=C/c1c(Cl)cccc1Cl	L major viab 72
Cc1ccc(S(=O)(=O)NCC(=O)NCC(=O)OCC(=O)N2CC(=O)Nc3ccccc32)cc1C	none
O=S(=O)(N1CCCCC1)N1CCN(c2cc(Cl)ccc2Cl)CC1	WT yeast gro inh 74
O=C(CCC1CCCN(Cc2ccncc2)C1)NCc1ccc(F)c(F)c1 (configuration not stated)	L major viab 92
Cc1cccn2c(=O)c3cc(C(N)=S)c(=N)n(CCCN4CCOCC4)c3nc12	L major viab 64
CCCCC(CCC(=O)NNC(=O)Cc1ccccc1)C(=O)O (configuration not stated)	none
CCCCNc1ccc(S(=O)(=O)c2cccc([N+](=O)[O-])c2)cc1[N+](=O)[O-]	none
COc1ccc2nc(SCC(=O)N3CCCCCC3)c(C#N)cc2c1	L major viab 80 (no result: Cl transport mod)
NC(=O)C1=C[C@@H](c2ccc(Br)cc2)C[C@@H](OCCCCO)O1	none (no result: ROMK mod)
CCc1ccc(S(=O)(=O)/N=C2/C=C(Sc3ncn[nH]3)C(=O)c3ccccc32)cc1	L major viab 100, ROMK mod -7.8
CCOC(=O)C1=C(C)Nc2nnnn2C1c1ccc(OC)c(Br)c1 (configuration not stated)	L major viab 90.9 (no result: ROMK mod)
O=S(=O)(Nc1ccc(N2CCOCC2)cc1)c1ccc2ccccc2c1	none
CCOC(=O)c1ccc(NC(=S)N2CCSC2c2ccc(Br)cc2)cc1 (configuration not stated)	L major viab 87
O=C(c1ccco1)N1CCN(C(c2ccccc2Cl)c2nnnn2Cc2cccs2)CC1 (configuration not stated)	L major viab 53
CN1CCCC(C#CC(O)(c2ccccc2)c2ccccc2)C1 (configuration not stated)	L major viab 78.3 (no result: Cl transport mod)
COc1ccc(OC)c(NC(=O)C(=S)NC2CCCCC2)c1	WT yeast gro inh 74
Cc1ccc(-c2nnc(Nc3ccc4c(c3)nc(C)n4C)c3ccccc23)cc1	L major viab 101 (no result: ROMK mod, Cl transport mod)
O=C(NNc1ccccc1)C(=O)NNS(=O)(=O)c1ccc(CCCl)cc1	none (no result: L major viab, WT yeast gro inh, Diaph act CS, Diaph inh CS)
CCOC(=O)Cc1csc(NC(=O)CSc2nnc(-c3ccncc3)o2)n1	L major viab 51
O=C(O)c1ccc(Nc2ncc([N+](=O)[O-])cc2[N+](=O)[O-])cc1	none
COC(=O)[C@@]1(Cc2ccc(F)cc2)[C@H]2c3cc(C(=O)N4CCCC4)n(CCc4ccccn4)c3C[C@H]2CN1C(=O)c1ccccc1	L major viab 99
CC(C)(C)OC(=O)NNC(=O)c1cccs1	none
COc1ccccc1OCCOCCOc1ccc(C)cc1Br	none (no result: ROMK mod)
Cc1c(N2C(=O)CS/C2=N\N=C\c2ccccc2O)c(=O)n(-c2ccccc2)n1C	none (no result: ROMK mod)
COc1ccc(/C=N/OCC(=O)N2CC3(C)CC2CC(C)(C)C3)cc1 (configuration not stated)	none (no result: ROMK mod)
O=C(COc1cccc2ccccc12)N1c2ccccc2CCc2ccccc21	none (no result: ROMK mod)
Cc1nc2ccccc2c2oc(C(=O)Nc3ccc(C(C)C)cc3)cc12	WT yeast gro inh 61 (no result: ROMK mod)
